How the values were obtained:
[1] = Cytotoxicity against mouse EAC cells assessed as non-viable cells at 10 ug/ml after 2 hrs by trypan blue exclusion assay; assay type: functional, Ehrlich
In short: (§1)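 EAC cells drawn aseptically by needle aspiration of ascitic fluid from previously inoculated mice; suspension at 2.5 × 10^6 cells per ml. Test agents dissolved in DMSO (1 ml) at 100, 50, 25 and 10 µg, then diluted into the cell suspension. Incubation 2 h at 37 °C. Non-viable cell percentage counted by trypan blue exclusion. IC50 taken from the survival ratio versus concentration curve.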

[2] = Cytotoxicity against mouse EAC cells after 2 hrs by trypan blue exclusion assay; assay type: functional, cell-based; settings: Ehrlich; in short: as §1
[3] = Cytotoxicity against mouse EAC cells assessed as non-viable cells at 25 ug/ml after 2 hrs by trypan blue exclusion assay; assay type: functional, Ehrlich; in short: as §1
[4] = Cytotoxicity against mouse EAC cells assessed as non-viable cells at 100 ug/ml after 2 hrs by trypan blue exclusion assay; assay type: functional, Ehrlich; in short: as §1
[5] = Cytotoxicity against mouse EAC cells assessed as non-viable cells at 50 ug/ml after 2 hrs by trypan blue exclusion assay; assay type: functional, Ehrlich; in short: as §1

Row | SMILES | Activity [1] | IC50 [2] | Activity [3] | Activity [4] | Activity [5]
1 | N#CC1=C(N)N(c2ccc(S(N)(=O)=O)cc2)C2=C(CCCC2)C1c1ccccc1 (stereo not given) | 5% | > 100 mg/L | 10% | 30% | 20%
2 | N#CC1=C(N)N(c2ccc(S(N)(=O)=O)cc2)C2=C(CCCC2)C1c1ccc(Cl)c(Cl)c1 (stereo not given) | 1% | 100 mg/L | 40% | 50% | 50%
3 | Cc1ccc(C2C(C#N)=C(N)N(c3ccc(S(N)(=O)=O)cc3)C3=C2CCCC3)cc1 (stereo not given) | 20% | 85.7 µM | 30% | 90% | 80%
4 | N#CC1=C(N)N(c2ccc(S(N)(=O)=O)cc2)C2=C(CCCC2)C1c1ccccc1O (stereo not given) | 10% | 118 µM | 40% | 100% | 50%
5 | N#CC1=C(N)N(c2ccc(S(N)(=O)=O)cc2)C2=C(CCCC2)C1c1ccc(O)cc1 (stereo not given) | 20% | 82.9 µM | 42% | 100% | 60%
6 | N#CC1=C(N)N(c2ccc(S(N)(=O)=O)cc2)C2=C(CCCC2)C1c1cccc([N+](=O)[O-])c1 (stereo not given) | 0% | > 100 mg/L | 1% | 12% | 2%
7 | N#CC1=C(N)N(c2ccc(S(N)(=O)=O)cc2)C2=C(CCCC2)C1c1ccc([N+](=O)[O-])cc1 (stereo not given) | 0% | > 100 mg/L | 5% | 20% | 10%
8 | N#CC1=C(N)N(c2ccc(S(N)(=O)=O)cc2)C2=C(CCCC2)C1c1ccccc1Cl (stereo not given) | 0% | > 100 mg/L | 0% | 10% | 5%
9 | N#CC1=C(N)N(c2ccc(S(N)(=O)=O)cc2)C2=C(CCCC2)C1c1ccc(Cl)cc1Cl (stereo not given) | 0% | 105 µM | 50% | 70% | 50%
10 | N#CC1=C(N)N(c2ccc(S(N)(=O)=O)cc2)C2=C(CCCC2)C1c1c(O)ccc2ccccc12 (stereo not given) | 10% | 100 mg/L | 5% | 50% | 20%
11 | COc1ccc2ccccc2c1C1C(C#N)=C(N)N(c2ccc(S(N)(=O)=O)cc2)C2=C1CCCC2 (stereo not given) | 5% | 100 mg/L | 10% | 50% | 10%
12 | COc1ccc(C2C(C#N)=C(N)N(c3ccc(S(N)(=O)=O)cc3)C3=C2CCCC3)c2ccccc12 (stereo not given) | 0% | > 100 mg/L | 5% | 20% | 10%
13 | N#CC1=C(N)N(c2ccc(S(N)(=O)=O)cc2)C2=C(CCCC2)C1/C=C/c1ccccc1 (stereo not given) | 50% | 23.1 µM | 70% | 70% | 90%
14 | COc1ccccc1C1C(C#N)=C(N)N(c2ccc(S(N)(=O)=O)cc2)C2=C1CCCC2 (stereo not given) | 30% | 115 µM | 40% | 100% | 50%
15 | COc1cc(C2C(C#N)=C(N)N(c3ccc(S(N)(=O)=O)cc3)C3=C2CCCC3)ccc1O (stereo not given) | 0% | 100 mg/L | 2% | 50% | 30%
16 | CCOc1cc(C2C(C#N)=C(N)N(c3ccc(S(N)(=O)=O)cc3)C3=C2CCCC3)ccc1OC (stereo not given) | 0% | > 100 mg/L | 5% | 10% | 5%
17 | COc1cc(OC)c(C2C(C#N)=C(N)N(c3ccc(S(N)(=O)=O)cc3)C3=C2CCCC3)cc1OC (stereo not given) | 0% | 101 µM | 0% | 100% | 50%
18 | N#CC1=C(N)N(c2ccc(S(N)(=O)=O)cc2)C2=C(CCCC2)C1c1cccs1 (stereo not given) | 0% | > 100 mg/L | 5% | 20% | 10%
19 | Cc1ccc(C2C(C#N)=C(N)N(c3ccc(S(N)(=O)=O)cc3)C3=C2CCCC3)o1 (stereo not given) | 0% | > 100 mg/L | 10% | 30% | 10%
20 | COc1ccc(C2C(C#N)=C(N)N(c3ccc(S(N)(=O)=O)cc3)C3=C2CCCC3)cc1 (stereo not given) | 50% | 22.9 µM | 90% | 100% | 100%
21 | N#CC1=C(N)N(c2ccc(S(N)(=O)=O)cc2)C2=C(CCCC2)[C@@H]1c1ccc2c(c1)OCO2 | 100% | < 22.2 µM | 100% | 100% | 100%
22 | COc1cccc2c1C(=O)c1c(O)c3c(c(O)c1C2=O)C[C@@](O)(C(=O)CO)C[C@@H]3O[C@H]1C[C@H](N)[C@H](O)[C@H](C)O1 [DOXORUBICIN] | 17% | 69.9 µM | 25% | 100% | 70%

Source: ChEMBL document CHEMBL1177874, “Synthesis and in vitro anticancer screening of some novel 4-[2-amino-3-cyano-4-substituted-5,6,7,8-tetrahydroquinolin-1-(4H)-yl]benzenesulfonamides” (Eur J Med Chem, 2010)
